The text below walks through data of ChEMBL document CHEMBL3826901, “Design, synthesis, and mode of action studies of a mitomycin tetramer inducing double activations with a single probe” (Bioorg Med Chem, 2016).

Data set [1] concerns Escherichia coli. Kind of data set: Induction of interstrand cross-linking in EcoR1-linearized Escherichia coli pBR322 plasmid DNA at 0.10 mM after 2 hrs using 5 equiv of Et3P by ethidium bromide staining based alkaline agarose gel electrophoresis. The procedure, abridged: (§1)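 EcoRI-linearized pBR322 DNA in aqueous Tris-HCl pH 7.4 was N2-deaerated for 15 min. Mitomycin (from 5 mM DMSO stock) and Et3P (5 equiv) were added, then incubated 2 h at room temperature. Purified DNA was run on a denaturing alkaline agarose gel (40 mM NaOH, 1 mM EDTA) with a HindIII-digested λ marker. The gel was neutralized and ethidium bromide-stained, and the cross-linked band quantified.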

A short description of data set [2]: Prodrug activation in Tris HCl methanolic solution at 0.03 mM at pH 7.4 using 5 equiv of Et3P by UV-visible spectrophotometry. Particulars: buffer, pH 7.4, 30 µM. In short, it runs like this:
(§2)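 Mitomycin (from 1.0 mM methanolic stock) was in 0.1 M Tris-HCl methanolic buffer, 'pH' 7.4, at 25 °C. Nucleophile was added from methanolic stock (final 0.06–1.5 mM). UV-vis scans (200–500 nm) ran beyond two half-lives. Pseudo-first-order kobs and t1/2 were derived from 370 nm absorbance. Final 'pH' was within ±0.1 units. Runs were in duplicate and averaged.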

Data set [3] deals with Escherichia coli. Kind of data set: Induction of interstrand cross-linking in EcoR1-linearized Escherichia coli pBR322 plasmid DNA at 0.20 mM after 2 hrs using 5 equiv of Et3P by ethidium bromide staining based alkaline agarose gel electrophoresis. The procedure, abridged:
as §1

Data set [4] in a line: Prodrug activation in Tris HCl methanolic solution at pH 7.4 using 5 equiv of Et3P by UV-visible spectrophotometry. Particulars: buffer.
Data set [5] in a line: Prodrug activation in Tris HCl methanolic solution at 0.030 mM at pH 7.4 using 10 equiv of Et3P by UV-visible spectrophotometry. Particulars: buffer, pH 7.4, 30 µM. The procedure, abridged: as §2
Data set [6] deals with Escherichia coli. In words: Induction of interstrand cross-linking in EcoR1-linearized Escherichia coli pBR322 plasmid DNA at 0.025 mM after 2 hrs using 5 equiv of Et3P by ethidium bromide staining based alkaline agarose gel electrophoresis. In short, it runs like this: as §1
Data set [7] in a line: Prodrug activation in Tris HCl methanolic solution at 0.015 mM at pH 7.4 using 20 equiv of Et3P by UV-visible spectrophotometry. Particulars: buffer, pH 7.4, 15 µM. The procedure, abridged: as §2
The nature of data set [8]: Prodrug activation in Tris HCl methanolic solution assessed as half-life at 0.015 mM at pH 7.4 using 10 equiv of L-DTT by UV-visible spectrophotometry. Particulars: buffer, pH 7.4, 15 µM. The procedure, abridged:
as §2

Data set [9] deals with Escherichia coli. Kind of data set: Induction of interstrand cross-linking in EcoR1-linearized Escherichia coli pBR322 plasmid DNA at 0.050 mM after 2 hrs using 5 equiv of Et3P by ethidium bromide staining based alkaline agarose gel electrophoresis. In short, it runs like this: as §1
A short description of data set [10]: Prodrug activation in Tris HCl methanolic solution at 0.015 mM at pH 7.4 using 20 equiv of GSH by UV-visible spectrophotometry. Particulars: buffer, pH 7.4, 15 µM. The procedure, abridged:
as §2

A short description of data set [11]: Prodrug activation in Tris HCl methanolic solution assessed as half-life at 0.015 mM at pH 7.4 using 5 equiv of Et3P by UV-visible spectrophotometry. Particulars: buffer, pH 7.4, 15 µM. The procedure, abridged:
as §2

The nature of data set [12]: Prodrug activation in Tris HCl methanolic solution assessed as half-life at 0.015 mM at pH 7.4 using 10 equiv of Et3P by UV-visible spectrophotometry. Particulars: buffer, pH 7.4, 15 µM. The procedure, abridged:
as §2

The nature of data set [13]: Prodrug activation in Tris HCl methanolic solution at 0.015 mM at pH 7.4 using 5 equiv of Et3P by UV-visible spectrophotometry. Particulars: buffer, pH 7.4, 15 µM. In short, it runs like this: as §2
A short description of data set [14]: Prodrug activation in Tris HCl methanolic solution at 0.015 mM at pH 7.4 using 10 equiv of Et3P by UV-visible spectrophotometry. Particulars: buffer, pH 7.4, 15 µM. In short, it runs like this:
as §2

The nature of data set [15]: Prodrug activation in Tris HCl methanolic solution assessed as half-life at 0.015 mM at pH 7.4 using 20 equiv of Et3P by UV-visible spectrophotometry. Particulars: buffer, pH 7.4, 15 µM. In short, it runs like this:
as §2

Data set [16] can be described thus: Prodrug activation in Tris HCl methanolic solution assessed as half-life at 0.015 mM at pH 7.4 using 20 equiv of GSH by UV-visible spectrophotometry. Particulars: pH 7.4, 15 µM. In short, it runs like this: as §2
Data set [17] can be described thus: Prodrug activation in Tris HCl methanolic solution assessed as half-life at 0.015 mM at pH 7.4 using 20 equiv of L-DTT by UV-visible spectrophotometry. Particulars: buffer, pH 7.4, 15 µM. The procedure, abridged: as §2
A short description of data set [18]: Prodrug activation in Tris HCl methanolic solution at 0.015 mM at pH 7.4 using 50 equiv of Et3P by UV-visible spectrophotometry. Particulars: buffer, pH 7.4, 15 µM. In short, it runs like this: as §2
A short description of data set [19]: Prodrug activation in Tris HCl methanolic solution at 0.015 mM at pH 7.4 using 10 equiv of L-DTT by UV-visible spectrophotometry. Particulars: buffer, pH 7.4, 15 µM. The procedure, abridged:
as §2

Data set [20] can be described thus: Prodrug activation in Tris HCl methanolic solution assessed as half-life at 0.015 mM at pH 7.4 using 50 equiv of Et3P by UV-visible spectrophotometry. Particulars: buffer, pH 7.4, 15 µM. In short, it runs like this:
as §2

Data set [21] can be described thus: Prodrug activation in Tris HCl methanolic solution at 0.015 mM at pH 7.4 using 20 equiv of L-DTT by UV-visible spectrophotometry. Particulars: buffer, pH 7.4, 15 µM. In short, it runs like this:
as §2

`CO[C@@]12[C@H](COC(N)=O)C3=C(C(=O)C(C)=C(NCC(O)CNC4=C(C)C(=O)C5=C(C4=O)[C@@H](COC(N)=O)[C@@]4(OC)[C@H]6N[C@H]6CN54)C3=O)N1C[C@@H]1N[C@@H]12` (some centres undefined): in the data set with Escherichia coli [1], the Activity came out at 5%. In addition, the Drug metabolism entry in data set [2] is “metabolite_notdetected”.
`CO[C@@]12[C@H](COC(N)=O)C3=C(C(=O)C(C)=C(N)C3=O)N1C[C@@H]1N[C@@H]12` [MITOMYCIN]: the Activity with Escherichia coli [3] was found to be 2%. Also, in data set [4], the Drug metabolism result is “metabolite_notdetected”.
As to `CO[C@@]12[C@H](COC(N)=O)C3=C(C(=O)C(C)=C(NCC4CCC(CNC5=C(C)C(=O)C6=C(C5=O)[C@@H](COC(N)=O)[C@@]5(OC)[C@H]7N[C@H]7CN65)SS4)C3=O)N1C[C@@H]1N[C@@H]12` (some centres undefined), the K in data set [5] was 1.35 day⁻¹. For the same compound, the Activity in the data set on Escherichia coli [1] was 40.5%.
Consider `CO[C@@]12[C@H](COC(N)=O)C3=C(C(=O)C(C)=C(NCC(CNC4=C(C)C(=O)C5=C(C4=O)[C@@H](COC(N)=O)[C@@]4(OC)[C@H]6N[C@H]6CN54)SSC(CNC4=C(C)C(=O)C5=C(C4=O)[C@@H](COC(N)=O)[C@@]4(OC)[C@H]6N[C@H]6CN54)CNC4=C(C)C(=O)C5=C(C4=O)[C@@H](COC(N)=O)[C@@]4(OC)[C@H]6N[C@H]6CN54)C3=O)N1C[C@@H]1N[C@@H]12` (some centres undefined), for which the Activity in the data set with Escherichia coli [3] is 68%; in the data set with Escherichia coli [6], 17%; in the data set with Escherichia coli [9] it was 41%; in the data set on Escherichia coli [1], 51%. The K came out at 2.9 day⁻¹ in data set [7]; 1 day⁻¹ in data set [10]; 0.72 day⁻¹ in [13]; 1.3 day⁻¹ in data set [14]; 6.9 day⁻¹ in [18]; 0.69 day⁻¹ in data set [19]. Further, the K in data set [21] amounted to 1.3 day⁻¹. The t1/2 in data set [8] was determined as 24 h; in data set [11] it was 23 h; in data set [12], 12.7 h; in data set [15], 5.76 h; in [16], 16.6 h; in [17], 12.7 h. The t1/2 in [20] worked out at 2.4 h.
